ChEMBL document CHEMBL3046406, “Herbicidal potential of ophiobolins produced by Drechslera gigantea” (2006)
Calls of active or inactive are those of the source. No cut-off for these calls is given here.

Assays:
Assay type in all cases: functional
Sonchus oleraceus [1] = test: Herbicidal activity against Sonchus oleraceus assessed as diameter of leaf necrosis at 50 ug/ml measured after 2 days post-compound treatment by leaf puncture assay
How it was run: (§1)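 Detached leaf segments (about 5 cm) from young greenhouse-grown plants, each with a superficial puncture lesion (0.5 mm) made by glass capillary. Compound dissolved in DMSO, diluted with distilled water (final DMSO 2%), 8 µL droplet applied. Segments held on moist filter paper at 25 °C under continuous fluorescent light (10000 lux). DMSO droplets as control. Necrosis scored visually on a 0–3 scale at day 2.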

Sonchus oleraceus [2] = test: Herbicidal activity against Sonchus oleraceus assessed as diameter of leaf necrosis at 100 ug/ml measured after 2 days post-compound treatment by leaf puncture assay; how it was run: as §1
Sonchus oleraceus [3] = test: Herbicidal activity against Sonchus oleraceus assessed as diameter of leaf necrosis at 250 ug/ml measured after 2 days post-compound treatment by leaf puncture assay; how it was run: as §1
Diplotaxis erucoides [4] = test: Herbicidal activity against Diplotaxis erucoides assessed as diameter of leaf necrosis at 50 ug/ml measured after 2 days post compound treatment by leaf puncture assay; how it was run: as §1
Diplotaxis erucoides [5] = test: Herbicidal activity against Diplotaxis erucoides assessed as diameter of leaf necrosis at 100 ug/ml measured after 2 days post compound treatment by leaf puncture assay; how it was run: as §1
Convolvulus arvensis [6] = test: Herbicidal activity against Convolvulus arvensis assessed as diameter of leaf necrosis at 50 ug/ml measured after 2 days post compound treatment by leaf puncture assay; how it was run: as §1
Convolvulus arvensis [7] = test: Herbicidal activity against Convolvulus arvensis assessed as diameter of leaf necrosis at 100 ug/ml measured after 2 days post compound treatment by leaf puncture assay; how it was run: as §1
Convolvulus arvensis [8] = test: Herbicidal activity against Convolvulus arvensis assessed as diameter of leaf necrosis at 250 ug/ml measured after 2 days post compound treatment by leaf puncture assay; how it was run: as §1
Chenopodium album [9] = test: Herbicidal activity against Chenopodium album assessed as diameter of leaf necrosis at 50 ug/ml measured after 2 days post compound treatment by leaf puncture assay; how it was run: as §1
Chenopodium album [10] = test: Herbicidal activity against Chenopodium album assessed as diameter of leaf necrosis at 250 ug/ml measured after 2 days post compound treatment by leaf puncture assay; how it was run: as §1
Chenopodium album [11] = test: Herbicidal activity against Chenopodium album assessed as diameter of leaf necrosis at 100 ug/ml measured after 2 days post compound treatment by leaf puncture assay; how it was run: as §1
Amaranthus retroflexus [12] = test: Herbicidal activity against Amaranthus retroflexus assessed as diameter of leaf necrosis at 50 ug/ml measured after 2 days post compound treatment by leaf puncture assay; how it was run: as §1
Amaranthus retroflexus [13] = test: Herbicidal activity against Amaranthus retroflexus assessed as diameter of leaf necrosis at 250 ug/ml measured after 2 days post compound treatment by leaf puncture assay; how it was run: as §1
Amaranthus retroflexus [14] = test: Herbicidal activity against Amaranthus retroflexus assessed as diameter of leaf necrosis at 100 ug/ml measured after 2 days post compound treatment by leaf puncture assay; how it was run: as §1
Setaria viridis [15] = test: Herbicidal activity against Setaria viridis assessed as diameter of leaf necrosis at 50 ug/ml measured after 2 days post compound treatment by leaf puncture assay; how it was run: as §1
Setaria viridis [16] = test: Herbicidal activity against Setaria viridis assessed as diameter of leaf necrosis at 100 ug/ml measured after 2 days post compound treatment by leaf puncture assay; how it was run: as §1
Setaria viridis [17] = test: Herbicidal activity against Setaria viridis assessed as diameter of leaf necrosis at 250 ug/ml measured after 2 days post compound treatment by leaf puncture assay; how it was run: as §1
Bromus sterilis [18] = test: Herbicidal activity against Bromus sterilis assessed as diameter of leaf necrosis at 250 ug/ml measured after 2 days post compound treatment by leaf puncture assay; how it was run: as §1
[19] = test system: Avena sterilis subsp. ludoviciana; test: Herbicidal activity against Avena sterilis subsp. ludoviciana assessed as diameter of leaf necrosis at 50 ug/ml measured after 2 days post compound treatment by leaf puncture assay; how it was run: as §1
[20] = test system: Avena sterilis subsp. ludoviciana; test: Herbicidal activity against Avena sterilis subsp. ludoviciana assessed as diameter of leaf necrosis at 100 ug/ml measured after 2 days post compound treatment by leaf puncture assay; how it was run: as §1
[21] = test system: Avena sterilis subsp. ludoviciana; test: Herbicidal activity against Avena sterilis subsp. ludoviciana assessed as diameter of leaf necrosis at 250 ug/ml measured after 2 days post compound treatment by leaf puncture assay; how it was run: as §1
Diplotaxis erucoides [22] = test: Herbicidal activity against Diplotaxis erucoides assessed as diameter of leaf necrosis at 250 ug/ml measured after 2 days post compound treatment by leaf puncture assay; how it was run: as §1
Phalaris canariensis [23] = test: Herbicidal activity against Phalaris canariensis assessed as diameter of leaf necrosis at 50 ug/ml measured after 2 days post compound treatment by leaf puncture assay; how it was run: as §1
Phalaris canariensis [24] = test: Herbicidal activity against Phalaris canariensis assessed as diameter of leaf necrosis at 100 ug/ml measured after 2 days post compound treatment by leaf puncture assay; how it was run: as §1
Phalaris canariensis [25] = test: Herbicidal activity against Phalaris canariensis assessed as diameter of leaf necrosis at 250 ug/ml measured after 2 days post compound treatment by leaf puncture assay; how it was run: as §1
Oloptum miliaceum [26] = test: Herbicidal activity against Piptatherum miliaceum assessed as diameter of leaf necrosis at 50 ug/ml measured after 2 days post compound treatment by leaf puncture assay; how it was run: as §1
Oloptum miliaceum [27] = test: Herbicidal activity against Piptatherum miliaceum assessed as diameter of leaf necrosis at 100 ug/ml measured after 2 days post compound treatment by leaf puncture assay; how it was run: as §1
Oloptum miliaceum [28] = test: Herbicidal activity against Piptatherum miliaceum assessed as diameter of leaf necrosis at 250 ug/ml measured after 2 days post compound treatment by leaf puncture assay; how it was run: as §1
Echinochloa crus-galli [29] = test: Herbicidal activity against Echinochloa crus-galli (barnyard grass) assessed as diameter of leaf necrosis at 50 ug/ml measured after 2 days post compound treatment by leaf puncture assay; how it was run: as §1
Echinochloa crus-galli [30] = test: Herbicidal activity against Echinochloa crus-galli (barnyard grass) assessed as diameter of leaf necrosis at 100 ug/ml measured after 2 days post compound treatment by leaf puncture assay; how it was run: as §1
Echinochloa crus-galli [31] = test: Herbicidal activity against Echinochloa crus-galli (barnyard grass) assessed as diameter of leaf necrosis at 250 ug/ml measured after 2 days post compound treatment by leaf puncture assay; how it was run: as §1
Digitaria sanguinalis [32] = test: Herbicidal activity against Digitaria sanguinalis (hairy crabgrass) assessed as diameter of leaf necrosis at 50 ug/ml measured after 2 days post compound treatment by leaf puncture assay; how it was run: as §1
Digitaria sanguinalis [33] = test: Herbicidal activity against Digitaria sanguinalis (hairy crabgrass) assessed as diameter of leaf necrosis at 100 ug/ml measured after 2 days post compound treatment by leaf puncture assay; how it was run: as §1
Digitaria sanguinalis [34] = test: Herbicidal activity against Digitaria sanguinalis (hairy crabgrass) assessed as diameter of leaf necrosis at 250 ug/ml measured after 2 days post compound treatment by leaf puncture assay; how it was run: as §1
Cynodon dactylon [35] = test: Herbicidal activity against Cynodon dactylon assessed as diameter of leaf necrosis at 50 ug/ml measured after 2 days post compound treatment by leaf puncture assay; how it was run: as §1
Cynodon dactylon [36] = test: Herbicidal activity against Cynodon dactylon assessed as diameter of leaf necrosis at 100 ug/ml measured after 2 days post compound treatment by leaf puncture assay; how it was run: as §1
Cynodon dactylon [37] = test: Herbicidal activity against Cynodon dactylon assessed as diameter of leaf necrosis at 250 ug/ml measured after 2 days post compound treatment by leaf puncture assay; how it was run: as §1
Bromus sterilis [38] = test: Herbicidal activity against Bromus sterilis assessed as diameter of leaf necrosis at 50 ug/ml measured after 2 days post compound treatment by leaf puncture assay; how it was run: as §1
Bromus sterilis [39] = test: Herbicidal activity against Bromus sterilis assessed as diameter of leaf necrosis at 100 ug/ml measured after 2 days post compound treatment by leaf puncture assay; how it was run: as §1

CC(C)=C[C@H]1C[C@H](C)[C@]2(CC[C@]3(C)C[C@@H]4C(C)=CC(=O)[C@H]4/C(C=O)=C\C[C@H]32)O1 [3-ANHYDRO-6-EPI-OPHIOBOLIN A]
Activity (Sonchus oleraceus [1]): inactive
Activity (Sonchus oleraceus [2]): 1 mm
Activity (Sonchus oleraceus [3]): 1 mm
Activity (Diplotaxis erucoides [4]): 2 mm
Activity (Diplotaxis erucoides [5]): >3 mm
Activity (Convolvulus arvensis [6]): inactive
Activity (Convolvulus arvensis [7]): inactive
Activity (Convolvulus arvensis [8]): inactive
Activity (Chenopodium album [9]): inactive
Activity (Chenopodium album [10]): 1 mm
Activity (Chenopodium album [11]): 1 mm
Activity (Amaranthus retroflexus [12]): inactive
Activity (Amaranthus retroflexus [13]): inactive
Activity (Amaranthus retroflexus [14]): inactive
Activity (Setaria viridis [15]): 2 mm
Activity (Setaria viridis [16]): 2 mm
Activity (Setaria viridis [17]): 2 mm
Activity (Bromus sterilis [18]): 1 mm
Activity [19]: inactive
Activity [20]: inactive
Activity [21]: inactive
Activity (Diplotaxis erucoides [22]): >3 mm
Activity (Phalaris canariensis [23]): 1 mm
Activity (Phalaris canariensis [24]): 1 mm
Activity (Phalaris canariensis [25]): 1 mm
Activity (Oloptum miliaceum [26]): 1 mm
Activity (Oloptum miliaceum [27]): 1 mm
Activity (Oloptum miliaceum [28]): 1 mm
Activity (Echinochloa crus-galli [29]): 1 mm
Activity (Echinochloa crus-galli [30]): 1 mm
Activity (Echinochloa crus-galli [31]): 1 mm
Activity (Digitaria sanguinalis [32]): inactive
Activity (Digitaria sanguinalis [33]): 1 mm
Activity (Digitaria sanguinalis [34]): 1 mm
Activity (Cynodon dactylon [35]): inactive
Activity (Cynodon dactylon [36]): inactive
Activity (Cynodon dactylon [37]): inactive
Activity (Bromus sterilis [38]): 1 mm
Activity (Bromus sterilis [39]): 1 mm
